ChEMBL document CHEMBL3120159, “Discovery of 2-pyridone derivatives as potent HIV-1 NNRTIs using molecular hybridization based on crystallographic overlays” (Bioorg Med Chem, 2014)

test system: Human immunodeficiency virus 2; assay: Antiviral activity against HIV2 ROD infected in human MT4 cells assessed as protection against virus-induced cytopathic effect after 5 days by MTT assay; assay type: functional, organism-based; settings: Human immunodeficiency virus 2, ISOLATE ROD, MT4, 120 h
How it was run: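 MT-4 cells resuspended at 6 × 10⁵ cells/mL after centrifugation at 200 g for 5 min. HIV-2 (ROD) added at 100-300 CCID₅₀. Test compound given as serial five-fold dilutions, triplicate wells. Viability of infected cells measured spectrophotometrically by MTT after 5 days. EC₅₀ = concentration giving 50% protection against viral cytopathic effect.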

Row | Structure (SMILES) | EC50 [µM]
1 | Cc1cc(C)cc(Oc2cc(Nc3ccc(C#N)cc3)[nH]c(=O)c2I)c1 | > 24
2 | Cc1cc(C)cc(Oc2cc(Nc3ccc(C#N)cc3)[nH]c(=O)c2Br)c1 | > 19
3 | Cc1cc(C)cc(Oc2cc(Nc3ccc(C#N)cc3)[nH]c(=O)c2Cl)c1 | > 21
4 | COc1cc(Oc2c(C)cc(C)cc2C)cc(Nc2ccc([N+](=O)[O-])cc2)n1 | > 7.2
5 | COc1cc(Oc2c(C)cc(C)cc2C)cc(Nc2ccc(C)cc2)n1 | > 35
6 | COc1cc(Oc2c(C)cc(C)cc2C)cc(Nc2ccc(C#N)cc2)n1 | > 29
7 | COc1cc(Oc2c(C)cc(C#N)cc2C)cc(Nc2ccc(C#N)cc2)n1 | > 147
8 | COc1cc(Oc2c(C)cccc2C)cc(Nc2ccc(C#N)cc2)n1 | > 8.8
9 | COc1cc(Oc2cc(C)cc(C)c2)cc(Nc2ccc(C#N)cc2)n1 | > 20
10 | Cc1cc(C)c(Oc2cc(Nc3ccc([N+](=O)[O-])cc3)[nH]c(=O)c2)c(C)c1 | > 26
11 | Cc1ccc(Nc2cc(Oc3c(C)cc(C)cc3C)cc(=O)[nH]2)cc1 | > 37

test system: not listed separately; assay: Selectivity index, ratio of CC50 for human MT4 cells to EC50 for HIV2 ROD; assay type: toxicity, cell-based; settings: read-out: Ratio CC50/EC50
How it was run: (§1)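 Selectivity index is CC₅₀/EC₅₀. Both values come from the same MTT assay in MT-4 cells: mock-infected and virus-infected (100-300 CCID₅₀) wells were run in parallel and read at day 5.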

Row | Structure (SMILES) | selectivity ratio
12 | Cc1cc(C)cc(Oc2cc(Nc3ccc(C#N)cc3)[nH]c(=O)c2I)c1 | < 1
13 | Cc1cc(C)cc(Oc2cc(Nc3ccc(C#N)cc3)[nH]c(=O)c2Br)c1 | < 1
14 | Cc1cc(C)cc(Oc2cc(Nc3ccc(C#N)cc3)[nH]c(=O)c2Cl)c1 | < 1
15 | COc1cc(Oc2c(C)cc(C)cc2C)cc(Nc2ccc([N+](=O)[O-])cc2)n1 | < 1
16 | COc1cc(Oc2c(C)cc(C)cc2C)cc(Nc2ccc(C)cc2)n1 | < 1
17 | COc1cc(Oc2c(C)cc(C)cc2C)cc(Nc2ccc(C#N)cc2)n1 | < 1
18 | COc1cc(Oc2c(C)cc(C#N)cc2C)cc(Nc2ccc(C#N)cc2)n1 | ≤ 1
19 | COc1cc(Oc2c(C)cccc2C)cc(Nc2ccc(C#N)cc2)n1 | < 1
20 | COc1cc(Oc2cc(C)cc(C)c2)cc(Nc2ccc(C#N)cc2)n1 | < 1
21 | Cc1cc(C)c(Oc2cc(Nc3ccc([N+](=O)[O-])cc3)[nH]c(=O)c2)c(C)c1 | < 1
22 | Cc1ccc(Nc2cc(Oc3c(C)cc(C)cc3C)cc(=O)[nH]2)cc1 | < 1

test system: not listed separately; assay: Selectivity index, ratio of CC50 for human MT4 cells to EC50 for HIV1 RES056; assay type: toxicity, cell-based; settings: read-out: Ratio CC50/EC50; how it was run: as §1

Row | Structure (SMILES) | selectivity ratio
23 | COc1cc(Oc2c(C)cc(C)cc2C)cc(Nc2ccc(C#N)cc2)n1 | < 1
24 | COc1cc(Oc2c(C)cc(C#N)cc2C)cc(Nc2ccc(C#N)cc2)n1 | 1
25 | Cc1cc(C)c(Oc2cc(Nc3ccc([N+](=O)[O-])cc3)[nH]c(=O)c2)c(C)c1 | < 1
26 | Cc1ccc(Nc2cc(Oc3c(C)cc(C)cc3C)cc(=O)[nH]2)cc1 | < 1

test system: not listed separately; assay: Cytotoxicity against human MT4 cells after 5 days by MTT assay; assay type: cell-based; settings: not given
How it was run: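 Exponentially growing MT-4 cells resuspended at 6 × 10⁵ cells/mL and exposed to serial five-fold compound dilutions in triplicate, mock-infected alongside infected wells. Viability read by MTT assay at day 5. CC₅₀ = concentration reducing mock-infected cell viability by 50%.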

Row | Structure (SMILES) | CC50 at 120 h [µM]
27 | Cc1cc(C)cc(Oc2cc(Nc3ccc(C#N)cc3)[nH]c(=O)c2I)c1 | 24
28 | Cc1cc(C)cc(Oc2cc(Nc3ccc(C#N)cc3)[nH]c(=O)c2Br)c1 | 19
29 | Cc1cc(C)cc(Oc2cc(Nc3ccc(C#N)cc3)[nH]c(=O)c2Cl)c1 | 21
30 | COc1cc(Oc2c(C)cc(C)cc2C)cc(Nc2ccc([N+](=O)[O-])cc2)n1 | 7.2
31 | COc1cc(Oc2c(C)cc(C)cc2C)cc(Nc2ccc(C)cc2)n1 | 35
32 | COc1cc(Oc2c(C)cc(C)cc2C)cc(Nc2ccc(C#N)cc2)n1 | 29
33 | COc1cc(Oc2c(C)cc(C#N)cc2C)cc(Nc2ccc(C#N)cc2)n1 | > 147
34 | COc1cc(Oc2c(C)cccc2C)cc(Nc2ccc(C#N)cc2)n1 | 8.5
35 | COc1cc(Oc2cc(C)cc(C)c2)cc(Nc2ccc(C#N)cc2)n1 | 20
36 | Cc1cc(C)c(Oc2cc(Nc3ccc([N+](=O)[O-])cc3)[nH]c(=O)c2)c(C)c1 | 26
37 | Cc1ccc(Nc2cc(Oc3c(C)cc(C)cc3C)cc(=O)[nH]2)cc1 | 37
38 | CC(C)Nc1cccnc1N1CCN(C(=O)c2cc3cc(NS(C)(=O)=O)ccc3[nH]2)CC1 [DELAVIRDINE] | > 36
39 | Cc1ccnc2c1NC(=O)c1cccnc1N2C1CC1 [NEVIRAPINE] | > 15

test system: Human immunodeficiency virus 1; assay: Antiviral activity against HIV1 harboring reverse transcriptase K101N mutant infected in human MT4 cells; assay type: functional, organism-based; settings: Human immunodeficiency virus 1, MT4

Row | Structure (SMILES) | EC50 [µM]
40 | Cc1cc(C#N)cc(C)c1Oc1nc(Nc2ccc(C#N)cc2)nc(N)c1Br [ETRAVIRINE] | 0.0012
41 | Cc1cc(/C=C/C#N)cc(C)c1Nc1ccnc(Nc2ccc(C#N)cc2)n1 [RILPIVIRINE] | 0.0003

test system: Human immunodeficiency virus 1; assay: Antiviral activity against HIV1 harboring reverse transcriptase K101N/Y181C double mutant infected in human MT4 cells; assay type: functional, organism-based; settings: Human immunodeficiency virus 1, MT4

Row | Structure (SMILES) | EC50 [µM]
42 | Cc1cc(C#N)cc(C)c1Oc1nc(Nc2ccc(C#N)cc2)nc(N)c1Br [ETRAVIRINE] | 0.0043

test system: Human immunodeficiency virus 1; assay: Antiviral activity against HIV1 3B harboring wild type reverse transcriptase infected in human MT4 cells assessed as protection against virus-induced cytopathic effect after 5 days by MTT assay; assay type: functional, organism-based; settings: Human immunodeficiency virus 1, 3B, MT4, 120 h
How it was run: (§2)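 MT-4 cells, growing exponentially, were spun and resuspended at 6 × 10⁵ cells/mL. They were infected at the start together with compound, given as serial five-fold dilutions in triplicate wells, with mock-infected wells run in parallel. Viability was read by MTT after 5 days. EC₅₀ is the concentration giving 50% protection against viral cytopathic effect.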

Row | Structure (SMILES) | EC50 [µM]
43 | Cc1cc(C)cc(Oc2cc(Nc3ccc(C#N)cc3)[nH]c(=O)c2I)c1 | > 24
44 | Cc1cc(C)cc(Oc2cc(Nc3ccc(C#N)cc3)[nH]c(=O)c2Br)c1 | > 19
45 | Cc1cc(C)cc(Oc2cc(Nc3ccc(C#N)cc3)[nH]c(=O)c2Cl)c1 | > 21
46 | COc1cc(Oc2c(C)cc(C)cc2C)cc(Nc2ccc([N+](=O)[O-])cc2)n1 | > 7.2
47 | COc1cc(Oc2c(C)cc(C)cc2C)cc(Nc2ccc(C)cc2)n1 | > 35
48 | COc1cc(Oc2c(C)cc(C)cc2C)cc(Nc2ccc(C#N)cc2)n1 | 0.84
49 | COc1cc(Oc2c(C)cc(C#N)cc2C)cc(Nc2ccc(C#N)cc2)n1 | 0.7
50 | COc1cc(Oc2c(C)cccc2C)cc(Nc2ccc(C#N)cc2)n1 | > 8.5
51 | COc1cc(Oc2cc(C)cc(C)c2)cc(Nc2ccc(C#N)cc2)n1 | > 20
52 | Cc1cc(C)c(Oc2cc(Nc3ccc([N+](=O)[O-])cc3)[nH]c(=O)c2)c(C)c1 | 1.4
53 | Cc1ccc(Nc2cc(Oc3c(C)cc(C)cc3C)cc(=O)[nH]2)cc1 | 1.4
54 | CC(C)Nc1cccnc1N1CCN(C(=O)c2cc3cc(NS(C)(=O)=O)ccc3[nH]2)CC1 [DELAVIRDINE] | 0.91

test system: Human immunodeficiency virus 1; assay: Antiviral activity against HIV1 RES056 harboring reverse transcriptase K103N/Y181C double mutant infected in human MT4 cells assessed as protection against virus-induced cytopathic effect after 5 days by MTT assay; assay type: functional, organism-based; settings: Human immunodeficiency virus 1, RES056, MT4, 120 h; how it was run: as §2

Row | Structure (SMILES) | EC50 [µM]
55 | COc1cc(Oc2c(C)cc(C)cc2C)cc(Nc2ccc(C#N)cc2)n1 | > 29
56 | COc1cc(Oc2c(C)cc(C#N)cc2C)cc(Nc2ccc(C#N)cc2)n1 | > 147
57 | Cc1cc(C)c(Oc2cc(Nc3ccc([N+](=O)[O-])cc3)[nH]c(=O)c2)c(C)c1 | > 26
58 | Cc1ccc(Nc2cc(Oc3c(C)cc(C)cc3C)cc(=O)[nH]2)cc1 | > 37
59 | CC(C)Nc1cccnc1N1CCN(C(=O)c2cc3cc(NS(C)(=O)=O)ccc3[nH]2)CC1 [DELAVIRDINE] | > 36

test system: not listed separately; assay: Selectivity index, ratio of CC50 for human MT4 cells to EC50 for HIV1 3B; assay type: toxicity, cell-based; settings: read-out: Ratio CC50/EC50; how it was run: as §1

Row | Structure (SMILES) | selectivity ratio
60 | Cc1cc(C)cc(Oc2cc(Nc3ccc(C#N)cc3)[nH]c(=O)c2I)c1 | < 1
61 | Cc1cc(C)cc(Oc2cc(Nc3ccc(C#N)cc3)[nH]c(=O)c2Br)c1 | < 1
62 | Cc1cc(C)cc(Oc2cc(Nc3ccc(C#N)cc3)[nH]c(=O)c2Cl)c1 | < 1
63 | COc1cc(Oc2c(C)cc(C)cc2C)cc(Nc2ccc([N+](=O)[O-])cc2)n1 | < 1
64 | COc1cc(Oc2c(C)cc(C)cc2C)cc(Nc2ccc(C)cc2)n1 | < 1
65 | COc1cc(Oc2c(C)cc(C)cc2C)cc(Nc2ccc(C#N)cc2)n1 | 35
66 | COc1cc(Oc2c(C)cc(C#N)cc2C)cc(Nc2ccc(C#N)cc2)n1 | ≥ 211
67 | COc1cc(Oc2c(C)cccc2C)cc(Nc2ccc(C#N)cc2)n1 | < 1
68 | COc1cc(Oc2cc(C)cc(C)c2)cc(Nc2ccc(C#N)cc2)n1 | < 1
69 | Cc1cc(C)c(Oc2cc(Nc3ccc([N+](=O)[O-])cc3)[nH]c(=O)c2)c(C)c1 | 19
70 | Cc1ccc(Nc2cc(Oc3c(C)cc(C)cc3C)cc(=O)[nH]2)cc1 | 26
71 | CC(C)Nc1cccnc1N1CCN(C(=O)c2cc3cc(NS(C)(=O)=O)ccc3[nH]2)CC1 [DELAVIRDINE] | > 40
